Each structure is given as a SMILES string. In brackets after ≈: the same amount, converted by molar mass.

One may read the IC50 as the point on the concentration scale where inhibition reaches its midpoint. Usually MIC stands for the lowest concentration found to suppress growth. Broadly, the CC50 is the concentration that lowers cell viability or growth by half.

The first data set concerns the target T1, Isocitrate lyase (Mycobacterium tuberculosis, UniProt P9WKK7).
T1 sequence (P9WKK7 whole entry): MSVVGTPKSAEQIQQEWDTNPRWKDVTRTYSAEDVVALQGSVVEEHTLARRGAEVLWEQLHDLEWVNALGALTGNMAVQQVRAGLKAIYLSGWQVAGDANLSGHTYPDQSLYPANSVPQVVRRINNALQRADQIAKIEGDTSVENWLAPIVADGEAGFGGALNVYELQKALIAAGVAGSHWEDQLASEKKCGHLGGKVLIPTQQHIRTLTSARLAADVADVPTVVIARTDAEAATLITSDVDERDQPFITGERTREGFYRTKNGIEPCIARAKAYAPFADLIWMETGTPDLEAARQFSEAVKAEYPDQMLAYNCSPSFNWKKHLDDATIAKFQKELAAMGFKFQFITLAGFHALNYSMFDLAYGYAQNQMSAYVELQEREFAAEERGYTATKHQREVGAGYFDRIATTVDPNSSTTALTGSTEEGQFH
Kind of data set: Inhibition of Mycobacterium tuberculosis isocitrate lyase.
Settings: not given
On to `CCn1cc(C(=O)O)c(=O)c2cc(F)c(N3CCN(C(=O)CC[N+](=O)[O-])CC3)cc21`, for which the IC50 amounted to 0.2 µM.
`COc1c(N2C(C)CN(C(=O)CC[N+](=O)[O-])CC2C)c(F)cc2c(=O)c(C(=O)O)cn(C3CC3)c12` (stereo unspecified) registered an IC50 of 0.1 µM.
`O=C(CC[N+](=O)[O-])N1CCN(c2cccc(C(F)(F)F)c2)CC1` registered a 50% inhibitory concentration (IC50) of 30.2 µM.
As for `CCN1CCN(C(=O)CC[N+](=O)[O-])CC1`, half-maximal inhibition (IC50) required 12.6 µM.
In turn, `CCn1cc(C(=O)O)c(=O)c2cc(F)c(N3CCN(C(=O)CC[N+](=O)[O-])CC3C)c(F)c21` (stereo unspecified) yielded an IC50 of 1.46 µM.
On the same count and under the same terms, to `O=C(CC[N+](=O)[O-])Nc1ccc(Cl)cc1` belongs 21.3 µM; to `O=C(CC[N+](=O)[O-])N1CCN(c2ccccc2)CC1`, 41.2 µM.
As for `Cc1cc(NC(=O)CC[N+](=O)[O-])ccc1Br`, it took 36.8 µM to reach half-maximal inhibition (IC50).
`O=C(O)CC[N+](=O)[O-]` had an IC50 of 116 µM.
In turn, `O=C(CC[N+](=O)[O-])Nc1ccc(Br)cc1` displayed an IC50 of 32.5 µM.
`O=C(O)c1cn(C2CC2)c2cc(N3CCN(C(=O)CC[N+](=O)[O-])CC3)c(F)cc2c1=O` gave an IC50 of 0.12 µM.

Tested on in another data set: not listed separately
Put plainly: Selectivity index, ratio of CC50 for African green monkey Vero cells to MIC for 6-weeks nutrient starved phase cultures of Mycobacterium tuberculosis H37Rv. It counts as functional.
Settings: not given
With `COc1c(N2C(C)CN(C(=O)CC[N+](=O)[O-])CC2C)c(F)cc2c(=O)c(C(=O)O)cn(C3CC3)c12` (stereo unspecified), the “Selectivity Index” value came to 3185.

Another data set relates to Mycobacterium tuberculosis. Put plainly: Antimycobacterial activity against active log phase Mycobacterium tuberculosis H37Rv by agar dilution method. Type of data set: functional.
Settings: not given
In short, it runs like this:
(§1)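 Log-phase cultures (M. tuberculosis H37Rv at OD 600; M. smegmatis ATCC 14468) tested by agar dilution following NCCLS-type MIC procedure, in duplicate. MIC taken as lowest concentration giving complete inhibition of bacterial growth.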
Background: Agar dilution tests growth on a series of plates holding different concentrations.
On to `CCn1cc(C(=O)O)c(=O)c2cc(F)c(N3CCN(C(=O)CC[N+](=O)[O-])CC3)cc21`, for which the MIC turned out to be 1.85 µM (≈ 0.778 µg/mL).
For the compound `COc1c(N2C(C)CN(C(=O)CC[N+](=O)[O-])CC2C)c(F)cc2c(=O)c(C(=O)O)cn(C3CC3)c12` (stereo unspecified), it took 0.16 µM (≈ 0.0785 µg/mL) to inhibit growth (MIC).
`O=C(CC[N+](=O)[O-])Nc1ccc(Cl)cn1` came in with an MIC of 109 µM (≈ 25 µg/mL).
With `O=C(CC[N+](=O)[O-])N1CCN(c2cccc(C(F)(F)F)c2)CC1`, the MIC came to 151 µM (≈ 50 µg/mL).
Still for that read-out and setting: to `CCN1CCN(C(=O)CC[N+](=O)[O-])CC1` belongs 58.1 µM (≈ 12.5 µg/mL).
On to `CCn1cc(C(=O)O)c(=O)c2cc(F)c(N3CCN(C(=O)CC[N+](=O)[O-])CC3C)c(F)c21` (stereo unspecified), for which the lowest concentration to inhibit growth (MIC) was 3.44 µM (≈ 1.56 µg/mL).
`O=C(CC[N+](=O)[O-])Nc1ccc(Cl)cc1` returned an MIC of 109 µM (≈ 25 µg/mL).
`O=C(CC[N+](=O)[O-])N1CCN(c2ccccc2)CC1` registered a minimum inhibitory concentration (MIC) of 190 µM (≈ 50 µg/mL).
On to `Cc1cc(NC(=O)CC[N+](=O)[O-])ccc1Br`, for which the MIC is 43.5 µM (≈ 12.5 µg/mL).
On the same count and under the same terms, with `O=C(O)CC[N+](=O)[O-]` the figure was above 420 µM; with `O=C(CC[N+](=O)[O-])Nc1ccc(Br)cc1`, 183 µM (≈ 50 µg/mL); with `O=C(O)c1cn(C2CC2)c2cc(N3CCN(C(=O)CC[N+](=O)[O-])CC3)c(F)cc2c1=O`, 1.8 µM (≈ 0.778 µg/mL).

In a further data set the test system is Mycolicibacterium smegmatis. Put plainly: Antimycobacterial activity against 6-weeks nutrient starved phase cultures of Mycobacterium smegmatis ATCC 14468 treated for 7 days measured after 4 weeks by agar dilution method. It counts as functional.
Settings: not given
`CCn1cc(C(=O)O)c(=O)c2cc(F)c(N3CCN(C(=O)CC[N+](=O)[O-])CC3)cc21` had an MIC of 0.95 µM (≈ 0.399 µg/mL).
For `COc1c(N2C(C)CN(C(=O)CC[N+](=O)[O-])CC2C)c(F)cc2c(=O)c(C(=O)O)cn(C3CC3)c12` (stereo unspecified), the MIC came out at 0.08 µM (≈ 0.0392 µg/mL).
On the same count and under the same terms, with `O=C(CC[N+](=O)[O-])Nc1ccc(Cl)cn1` the figure was 109 µM (≈ 25 µg/mL); with `O=C(CC[N+](=O)[O-])N1CCN(c2cccc(C(F)(F)F)c2)CC1`, 75.5 µM (≈ 25 µg/mL); with `CCN1CCN(C(=O)CC[N+](=O)[O-])CC1`, 116 µM (≈ 25 µg/mL).
Compound `CCn1cc(C(=O)O)c(=O)c2cc(F)c(N3CCN(C(=O)CC[N+](=O)[O-])CC3C)c(F)c21` (stereo unspecified) gave an MIC of 1.72 µM (≈ 0.778 µg/mL).
For `O=C(CC[N+](=O)[O-])Nc1ccc(Cl)cc1`, inhibition of growth (MIC) required 13.7 µM (≈ 3.13 µg/mL).
Compound `O=C(CC[N+](=O)[O-])N1CCN(c2ccccc2)CC1` showed a minimal inhibitory concentration (MIC) above 190 µM.
Same read-out and setting: with `Cc1cc(NC(=O)CC[N+](=O)[O-])ccc1Br` the figure was 43.5 µM (≈ 12.5 µg/mL); with `O=C(O)CC[N+](=O)[O-]`, above 420 µM.
As to `O=C(CC[N+](=O)[O-])Nc1ccc(Br)cc1`, the lowest concentration to inhibit growth (MIC) was 91.5 µM (≈ 25 µg/mL).
On the same count and under the same terms, to `O=C(O)c1cn(C2CC2)c2cc(N3CCN(C(=O)CC[N+](=O)[O-])CC3)c(F)cc2c1=O` belongs 0.09 µM (≈ 0.0389 µg/mL).

For the next data set, the system named is Mycobacterium tuberculosis. Put plainly: Ratio of isoniazid MIC to compound MIC for active log phase Mycobacterium tuberculosis H37Rv by agar dilution method. It counts as functional.
Settings: not given
In short, it runs like this: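 MIC by agar dilution, following NCCLS-type guidance, against log-phase M. tuberculosis H37Rv (OD 600), run in duplicate. MIC is the lowest concentration that gives complete inhibition of bacterial growth. The line's ratio is isoniazid MIC divided by compound MIC.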
Turning to `COc1c(N2C(C)CN(C(=O)CC[N+](=O)[O-])CC2C)c(F)cc2c(=O)c(C(=O)O)cn(C3CC3)c12` (stereo unspecified), the Ratio was determined as 4.5.

The test system of a further data set is Mycobacterium tuberculosis. Put plainly: Antimycobacterial activity against 6-weeks nutrient starved phase cultures of Mycobacterium tuberculosis H37Rv treated for 7 days measured after 4 weeks by agar dilution method. Type of data set: functional.
Settings: not given
`CCn1cc(C(=O)O)c(=O)c2cc(F)c(N3CCN(C(=O)CC[N+](=O)[O-])CC3)cc21` showed an MIC of 0.47 µM (≈ 0.198 µg/mL).
As to `COc1c(N2C(C)CN(C(=O)CC[N+](=O)[O-])CC2C)c(F)cc2c(=O)c(C(=O)O)cn(C3CC3)c12` (stereo unspecified), the MIC came to 0.04 µM (≈ 0.0196 µg/mL).
On the same count and under the same terms, with `O=C(CC[N+](=O)[O-])Nc1ccc(Cl)cn1` the figure was 54.4 µM (≈ 12.5 µg/mL).
In the case of `O=C(CC[N+](=O)[O-])N1CCN(c2cccc(C(F)(F)F)c2)CC1`, 37.7 µM (≈ 12.5 µg/mL) was the least that counted as inhibitory (MIC).
`CCN1CCN(C(=O)CC[N+](=O)[O-])CC1` gave an MIC of 29 µM (≈ 6.25 µg/mL).
In turn, `CCn1cc(C(=O)O)c(=O)c2cc(F)c(N3CCN(C(=O)CC[N+](=O)[O-])CC3C)c(F)c21` (stereo unspecified) returned an MIC of 1.72 µM (≈ 0.778 µg/mL).
`O=C(CC[N+](=O)[O-])Nc1ccc(Cl)cc1` showed an MIC of 27.3 µM (≈ 6.25 µg/mL).
In the case of `O=C(CC[N+](=O)[O-])N1CCN(c2ccccc2)CC1`, the MIC was 47.5 µM (≈ 12.5 µg/mL).
The same measure, in the same setting: with `Cc1cc(NC(=O)CC[N+](=O)[O-])ccc1Br` the figure was 43.5 µM (≈ 12.5 µg/mL); with `O=C(O)CC[N+](=O)[O-]`, above 420 µM.
Same read-out and setting: with `O=C(CC[N+](=O)[O-])Nc1ccc(Br)cc1` the figure was 45.8 µM (≈ 12.5 µg/mL); with `O=C(O)c1cn(C2CC2)c2cc(N3CCN(C(=O)CC[N+](=O)[O-])CC3)c(F)cc2c1=O`, 0.09 µM (≈ 0.0389 µg/mL).

The next data set deals with Mycobacterium tuberculosis. Kind of data set: Ratio of MIC for 6-weeks nutrient starved phase cultures of Mycobacterium tuberculosis H37Rv to MIC for active log phase Mycobacterium tuberculosis H37Rv. Type of data set: functional.
Settings: not given
Take `COc1c(N2C(C)CN(C(=O)CC[N+](=O)[O-])CC2C)c(F)cc2c(=O)c(C(=O)O)cn(C3CC3)c12` (stereo unspecified): the Ratio is listed as 4.

A further data set concerns Mycolicibacterium smegmatis. Put plainly: Antimycobacterial activity against active log phase Mycobacterium smegmatis ATCC 14468 by agar dilution method. Type of data set: functional.
Settings: not given
In short, it runs like this:
as §1
For the compound `CCn1cc(C(=O)O)c(=O)c2cc(F)c(N3CCN(C(=O)CC[N+](=O)[O-])CC3)cc21`, the minimum inhibitory concentration (MIC) was found to be 7.44 µM (≈ 3.13 µg/mL).
As for `COc1c(N2C(C)CN(C(=O)CC[N+](=O)[O-])CC2C)c(F)cc2c(=O)c(C(=O)O)cn(C3CC3)c12` (stereo unspecified), the minimal inhibitory concentration (MIC) is 0.08 µM (≈ 0.0392 µg/mL).
`O=C(CC[N+](=O)[O-])Nc1ccc(Cl)cn1` returned a minimal inhibitory concentration (MIC) of 218 µM (≈ 50 µg/mL).
The compound `O=C(CC[N+](=O)[O-])N1CCN(c2cccc(C(F)(F)F)c2)CC1` had an MIC of 75.5 µM (≈ 25 µg/mL).
In turn, `CCN1CCN(C(=O)CC[N+](=O)[O-])CC1` showed an MIC of 58.1 µM (≈ 12.5 µg/mL).
`CCn1cc(C(=O)O)c(=O)c2cc(F)c(N3CCN(C(=O)CC[N+](=O)[O-])CC3C)c(F)c21` (stereo unspecified) displayed an MIC of 6.91 µM (≈ 3.13 µg/mL).
`O=C(CC[N+](=O)[O-])Nc1ccc(Cl)cc1` displayed an MIC of 54.7 µM (≈ 12.5 µg/mL).
The compound `O=C(CC[N+](=O)[O-])N1CCN(c2ccccc2)CC1` returned an MIC of 190 µM (≈ 50 µg/mL).
`Cc1cc(NC(=O)CC[N+](=O)[O-])ccc1Br` registered an MIC of 87.1 µM (≈ 25 µg/mL).
The same measure, in the same setting: with `O=C(O)CC[N+](=O)[O-]` the figure was above 420 µM; with `O=C(CC[N+](=O)[O-])Nc1ccc(Br)cc1`, 91.5 µM (≈ 25 µg/mL).
Take `O=C(O)c1cn(C2CC2)c2cc(N3CCN(C(=O)CC[N+](=O)[O-])CC3)c(F)cc2c1=O`: the lowest concentration to inhibit growth (MIC) was 0.09 µM (≈ 0.0389 µg/mL).

Tested on in another data set: not listed separately
Kind of data set: Cytotoxicity against African green monkey Vero cells after 72 hrs by MTT assay. Type of data set: cell-based. Conditions: chlorocebus sabaeus. In short, it runs like this:
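Vero cells exposed to a single concentration of 62.5 µg/mL for 72 h; viability read by cellular conversion of MTT to formazan (non-radioactive cell proliferation assay).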
(In general: Tetrazolium dyes change colour on reduction, which living cells bring about.)
Regarding `CCn1cc(C(=O)O)c(=O)c2cc(F)c(N3CCN(C(=O)CC[N+](=O)[O-])CC3)cc21`, the 50% cytotoxic concentration (CC50) at 72 h is above 149 µM.
Same read-out and setting: to `COc1c(N2C(C)CN(C(=O)CC[N+](=O)[O-])CC2C)c(F)cc2c(=O)c(C(=O)O)cn(C3CC3)c12` (stereo unspecified) belongs above 127 µM; to `CCn1cc(C(=O)O)c(=O)c2cc(F)c(N3CCN(C(=O)CC[N+](=O)[O-])CC3C)c(F)c21` (stereo unspecified), above 138 µM; to `O=C(O)c1cn(C2CC2)c2cc(N3CCN(C(=O)CC[N+](=O)[O-])CC3)c(F)cc2c1=O`, above 145 µM.
